Key:
Bcr/Abl fusion protein [1] = molecular target: Bcr/Abl fusion protein (Homo sapiens, UniProt P00519); assay: Inhibition of wild type BCR/ABL (unknown origin) measured after 60 mins in presence of ATP by ADP-Glo kinase assay; assay type: protein assay
K562 = assay: Antiproliferative activity against human BCR/ABL positive K562 cells assessed as growth inhibition measured after 48 hrs by MTT assay; assay type: functional, cell-based; details: K562, 48 h
In short: (§1)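 K562 and K562R (T315I) cells grown in RPMI 1640 + 10% FBS; 2500 cells/well seeded, 12 h at 37 °C, 5% CO2, then compounds at indicated final concentrations for 48 h. MTT 0.5 mg/mL final, 4 h at 37 °C; supernatant removed, DMSO added, absorbance at 490 nm. IC50 calculated from inhibition ratios.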

Bcr/Abl fusion protein [2] = molecular target: Bcr/Abl fusion protein (Homo sapiens, UniProt P00519, T315I); assay: Inhibition of BCR/ABL T315I mutant (unknown origin) measured after 60 mins in presence of ATP by ADP-Glo kinase assay; assay type: protein assay
[3] = molecular target: Tyrosine-protein kinase HCK (Homo sapiens, UniProt P08631); assay: Inhibition of human recombinant N-terminal GST tagged HCK (230 to 497 residues) expressed in baculovirus infected Sf9 cells using poly (Glu,Tyr) 4:1 as substrate measured after 60 mins in presence of ATP by ADP-Glo kinase assay
In short: (§2)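 ADP-Glo luminescence format: kinase with substrate/ATP mix and inhibitor in 40 mM Tris pH 7.4, 10 mM MgCl2, 0.1 mg/mL BSA, 1 mM DTT, 60 min at 30 °C. ADP-Glo reagent 40 min at room temperature to stop and deplete ATP, then detection reagent 30 min; luminescence read.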

EA.hy 926 = assay: Cytotoxicity against human EAhy926 cells upto 150 uM measured after 48 hrs by MTT assay; assay type: cell-based; details: ea.hy 926, 48 h
In short: (§3)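 Normal human cells (EA.hy926, Hek293) kept in DMEM + 10% FBS; 2500 cells/well, 12 h preincubation at 37 °C, 5% CO2; compound added at indicated final concentrations for 48 h. MTT at 0.5 mg/mL final for 4 h, formazan dissolved in DMSO, absorbance read at 490 nm.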

[4] = molecular target: Mitogen-activated protein kinase 14 (Homo sapiens, UniProt Q16539); assay: Inhibition of human recombinant full length N-terminal GST tagged p38alpha expressed in baculovirus infected Sf9 cells using p38 peptide as substrate measured after 60 mins in presence of ATP by ADP-Glo kinase assay; in short: as §2
HEK293 = assay: Cytotoxicity against human HEK293 cells upto 150 uM measured after 48 hrs by MTT assay; assay type: cell-based; details: hek293, 48 h; in short: as §3
[5] = molecular target: Bcr/Abl fusion protein (Homo sapiens) (UniProt P00519+P11274); assay: Inhibition of BCR/ABL phosphorylation in human K562 cells measured after 4 hrs by Western blot analysis; assay type: cell-based
In short: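 K562 cells exposed to DMSO vehicle or drug for 4 h, lysed in SDS sample buffer, BCA-normalized; equal protein run on SDS-PAGE, transferred to PVDF, blocked in 5% milk/TBS-0.1% Tween-20. Probed overnight at 4 °C for Bcr-Abl, p-Bcr-Abl, actin; HRP secondaries 2 h at room temperature; ECL detection.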

K-562R = assay: Antiproliferative activity against human K562R cells expressing BCR/ABL T315I mutant assessed as growth inhibition measured after 48 hrs by MTT assay; assay type: functional, cell-based; in short: as §1
[6] = molecular target: Proto-oncogene tyrosine-protein kinase Src (Homo sapiens, UniProt P12931); assay: Inhibition of human recombinant full length N-terminal GST tagged SRC expressed in Escherichia coli using KVEKIGEGTYGVVYK-amide as substrate measured after 60 mins in presence of ATP by ADP-Glo kinase assay; in short: as §2
Sequence of Proto-oncogene tyrosine-protein kinase Src (P12931 2-536 limits assumed): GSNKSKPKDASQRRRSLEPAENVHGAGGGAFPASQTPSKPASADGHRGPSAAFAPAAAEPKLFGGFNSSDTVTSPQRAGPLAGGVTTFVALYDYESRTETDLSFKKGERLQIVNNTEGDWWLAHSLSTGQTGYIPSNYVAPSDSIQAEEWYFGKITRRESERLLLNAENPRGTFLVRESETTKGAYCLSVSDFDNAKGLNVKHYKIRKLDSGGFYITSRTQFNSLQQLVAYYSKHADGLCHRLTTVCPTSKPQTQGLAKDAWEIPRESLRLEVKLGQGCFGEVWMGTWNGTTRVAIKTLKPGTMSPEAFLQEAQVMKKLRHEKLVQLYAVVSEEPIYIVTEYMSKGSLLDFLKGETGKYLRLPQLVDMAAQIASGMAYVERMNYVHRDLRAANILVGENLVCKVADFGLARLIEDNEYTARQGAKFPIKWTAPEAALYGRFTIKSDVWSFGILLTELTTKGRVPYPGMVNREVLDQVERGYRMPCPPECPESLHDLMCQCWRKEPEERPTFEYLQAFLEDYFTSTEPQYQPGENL

Sequence of Tyrosine-protein kinase HCK (P08631 whole entry, the tested form may be a part): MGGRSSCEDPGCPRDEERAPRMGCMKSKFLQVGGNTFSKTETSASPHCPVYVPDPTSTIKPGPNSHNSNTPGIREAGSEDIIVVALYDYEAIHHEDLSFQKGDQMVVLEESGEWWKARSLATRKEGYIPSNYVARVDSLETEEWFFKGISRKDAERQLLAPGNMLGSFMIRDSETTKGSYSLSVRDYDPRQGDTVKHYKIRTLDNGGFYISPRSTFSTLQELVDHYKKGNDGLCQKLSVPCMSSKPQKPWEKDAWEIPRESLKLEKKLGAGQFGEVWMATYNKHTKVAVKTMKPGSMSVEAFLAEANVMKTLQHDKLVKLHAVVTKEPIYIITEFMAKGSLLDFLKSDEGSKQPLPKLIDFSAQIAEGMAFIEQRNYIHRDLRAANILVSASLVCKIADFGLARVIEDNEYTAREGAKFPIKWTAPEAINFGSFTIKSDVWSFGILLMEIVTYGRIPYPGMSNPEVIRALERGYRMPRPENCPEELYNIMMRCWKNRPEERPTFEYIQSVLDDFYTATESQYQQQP
Sequence of Mitogen-activated protein kinase 14 (Q16539 whole entry): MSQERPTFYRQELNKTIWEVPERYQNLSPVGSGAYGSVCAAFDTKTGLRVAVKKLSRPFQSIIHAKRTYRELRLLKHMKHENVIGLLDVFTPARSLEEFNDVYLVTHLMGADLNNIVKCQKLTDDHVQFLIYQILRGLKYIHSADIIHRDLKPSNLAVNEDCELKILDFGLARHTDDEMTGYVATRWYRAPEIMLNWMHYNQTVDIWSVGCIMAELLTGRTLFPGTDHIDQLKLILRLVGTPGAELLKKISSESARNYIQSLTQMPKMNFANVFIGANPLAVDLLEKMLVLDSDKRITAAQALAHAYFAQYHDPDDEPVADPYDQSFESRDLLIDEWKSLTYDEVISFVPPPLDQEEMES

Row | IC50 (Bcr/Abl fusion protein [1]) [µM] | IC50 (K562) [µM] | IC50 (Bcr/Abl fusion protein [2]) [µM] | SMILES | other results
1 | 4.28 | > 150 | 86.1 | CN(C)c1ccc(C(=O)N2CCN(C(=O)c3ccc(-c4cccc5[nH]nc(N)c45)cc3)CC2)cc1 | –
2 | 7.12 | 9.25 | 1.5 | Nc1n[nH]c2cccc(-c3ccc(C(=O)N4CCN(C(=O)c5ccc(Br)cc5)CC4)cc3)c12 | –
3 | 1.35 | 9.49 | 38.5 | Nc1n[nH]c2cccc(-c3ccc(C(=O)NCCNC(=O)c4ccc(F)cc4)cc3)c12 | –
4 | 0.11 | 17.1 | 20 | Nc1n[nH]c2cccc(-c3ccc(C(=O)NCCNC(=O)c4ccc(Cl)c(C(F)(F)F)c4)cc3)c12 | –
5 | 10.7 | 4.9 | 2.08 | Nc1n[nH]c2cccc(-c3ccc(C(=O)N4CCN(C(=O)c5ccc(Cl)c(C(F)(F)F)c5)CC4)cc3)c12 | –
6 | – | 5.93 | – | Cc1ccc(C(=O)NCCNC(=O)c2ccc(-c3cccc4[nH]nc(N)c34)cc2)cc1 | –
7 | 2.54 | 61.2 | 6.23 | CN(C)c1ccc(C(=O)N2CCN(C(=O)c3ccc(-c4ccc5c(N)n[nH]c5c4)cc3)CC2)cc1 | –
8 | 5.75 | > 150 | 76.8 | CN(C)c1ccc(C(=O)NCCNC(=O)c2ccc(-c3cccc4[nH]nc(N)c34)cc2)cc1 | –
9 | 32.2 | 59.3 | 3.72 | Cc1ccc(C(=O)N2CCN(C(=O)c3ccc(-c4ccc5c(N)n[nH]c5c4)cc3)CC2)cc1 | –
10 | 17.6 | 102 | 20.9 | Nc1n[nH]c2cccc(-c3ccc(C(=O)N4CCN(C(=O)c5ccc(F)cc5)CC4)cc3)c12 | –
11 | 31.6 | > 150 | 94.8 | Nc1n[nH]c2cccc(-c3ccc(C(=O)NCCNC(=O)c4ccc(Br)cc4)cc3)c12 | –
12 | 0.043 | 1.65 | 0.17 | Nc1n[nH]c2cc(-c3ccc(C(=O)NCCNC(=O)c4ccc(Cl)c(C(F)(F)F)c4)cc3)ccc12 | IC50 [3]: > 100 µM; Activity (EA.hy 926): Non-Toxic; IC50 [4]: 34.5 µM; Activity (HEK293): Non-Toxic; inhibition [5]: Dose-dependent effect; IC50 (K-562R): 5.42 µM; IC50 [6]: 15.1 µM
13 | 2.16 | 14 | 2.68 | Nc1n[nH]c2cc(-c3ccc(C(=O)NCCNC(=O)c4ccc(Br)cc4)cc3)ccc12 | –
14 | 0.38 | 1.45 | 4.3 | Cc1ccc(C(=O)NCCNC(=O)c2ccc(-c3ccc4c(N)n[nH]c4c3)cc2)cc1 | –
15 | 5.85 | > 150 | 179 | Cc1ccc(C(=O)N2CCN(C(=O)c3ccc(-c4cccc5[nH]nc(N)c45)cc3)CC2)cc1 | –
16 | 6.28 | 11.3 | 31.9 | Nc1n[nH]c2cc(-c3ccc(C(=O)N4CCN(C(=O)c5ccc(Br)cc5)CC4)cc3)ccc12 | –
17 | 2.34 | 39.1 | 8.6 | Nc1n[nH]c2cc(-c3ccc(C(=O)N4CCN(C(=O)c5ccc(F)cc5)CC4)cc3)ccc12 | –
18 | 2.45 | 13.4 | 61.2 | Nc1n[nH]c2cc(-c3ccc(C(=O)NCCNC(=O)c4ccc(F)cc4)cc3)ccc12 | –
19 | 3.45 | 7.52 | 0.29 | CN(C)c1ccc(C(=O)NCCNC(=O)c2ccc(-c3ccc4c(N)n[nH]c4c3)cc2)cc1 | –
20 | – | 4.26 | – | Cc1ccc(NC(=O)c2ccc(CN3CCN(C)CC3)cc2)cc1Nc1nccc(-c2cccnc2)n1 [IMATINIB] | IC50 (K-562R): 90 µM
21 | 1.99 | 4.84 | 5.33 | Nc1n[nH]c2cc(-c3ccc(C(=O)N4CCN(C(=O)c5ccc(Cl)c(C(F)(F)F)c5)CC4)cc3)ccc12 | –
